Hits are enriched below; roughly 1.9% of the tested compounds scored in any of these assays.
MBD2 DNA inh – MBD2-methylated oligo binding inhibition | hit rate 0.31% among 370,000 | AID 686964 | inhibition, % at 4.4 µM | Q9UBB5 | TR-FRET, MBD2 binding to methylated oligonucleotide; in the data active = inhibition above about 13%
UHRF1 MBD2 ctr – human UHRF1 methylated DNA binding inhibitors. hit rate 0.75% among 370,000. UHRF1 binding to methylated oligo, TR-FRET. Q96T88. inhibition, % at 4.4 µM; in the data active = inhibition above about 21%;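 also: UHRF1 SRA domain binding a hemimethylated CpG hairpin DNA probe; 0% = median of test compound wells and 100% = reference inhibitor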
LEDGF integ inh – blocks HIV-1 LEDGF/p75-dependent DNA integration. hit rate 0.64% among 370,000. inhibition, % at 3.7 µM. AID 743269. TR-FRET IN-LEDGF/p75 DNA integration, Eu/Cy5;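 active = inhibition above the screen-wide mean plus 3 SD, cut at about 13% in these data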;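 also: signal is the Cy5 over europium emission ratio at 671 and 618 nm; 0% = plate median of compound wells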
DDE Tn7 FP inh – inhibitors of Tn7 peptide binding to human fibrin DD(E) | inhibition, % at 8.3 µM | P02675 | hit rate 0.13% among 370,000 | FP displacement of FITC-Tn7 peptide from fibrin DD(E); 0% = median of compound wells per plate;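 active = inhibition above the mean of compounds falling within the control limits plus 3 SD of them, cut at about 14% in these data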;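 also: 0% = plate median of compound wells and 100% = 10 µM Aha-Tn7 peptide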
Target sequence (P02675 whole entry, looked up): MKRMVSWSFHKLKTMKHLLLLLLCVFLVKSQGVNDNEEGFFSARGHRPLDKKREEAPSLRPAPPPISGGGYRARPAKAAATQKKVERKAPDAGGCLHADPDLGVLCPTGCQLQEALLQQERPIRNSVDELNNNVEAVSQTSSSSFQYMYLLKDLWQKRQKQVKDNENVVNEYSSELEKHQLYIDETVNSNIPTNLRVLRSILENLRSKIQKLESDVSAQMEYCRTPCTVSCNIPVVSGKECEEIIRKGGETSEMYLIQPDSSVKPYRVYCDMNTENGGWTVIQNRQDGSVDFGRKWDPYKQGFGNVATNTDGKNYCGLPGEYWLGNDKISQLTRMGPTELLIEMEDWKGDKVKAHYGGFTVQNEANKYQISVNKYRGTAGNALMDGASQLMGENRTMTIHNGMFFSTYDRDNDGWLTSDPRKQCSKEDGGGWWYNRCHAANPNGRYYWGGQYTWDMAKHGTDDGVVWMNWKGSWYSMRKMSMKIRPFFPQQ
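Assay system: human fibrin DD(E) protein / Input: 2 µM fibrin DD(E) / Benchmarks: high control of 10 µM Aha-Tn7 peptide / Measured by: fluorescence polarization of the labelled Tn7 tracer / Medium: Tris buffer with calcium and detergent, pH 7.8 / Timing: 10 min compound pre-incubation, 3 h probe incubation at room temperature / Repeats: one replicate per compound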
DDE Tn6 FP inh – DD(E)-Tn6 binding inhibition, primary FP screen; AID 720509; P02675; inhibition, % at 8.3 µM; hit rate 0.21% among 370,000; Fibrin DD(E) TRITC-Tn6 fluorescence polarization displacement;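 active = inhibition above a per-campaign cutoff: mean of compounds within control limits plus 3 SD, cut at about 15% in these data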;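 also: 0% = median of all compound wells on the plate and 100% = blocking peptide control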
TDP2 absorb – TDP2 (human) inhibition, absorbance primary screen; inhibition, % at 12.8 µM; hit rate 0.34% among 370,000; recombinant TDP2, T5PNP hydrolysis, p-nitrophenol absorbance 415 nm; AID 720702;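 active = inhibition above the mean of all tested compounds plus 3 SD, set per campaign, cut at about 25% in these data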;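 also: 0% = DMSO with enzyme and 100% = buffer with substrate but no TDP2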
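Assay system: Recombinant human TDP2 | Quantity: 120 nM TDP2 per well | Incubation: 2 h at 37 °C | Signal: Epi absorbance | Evaluation: Percent inhibition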
IN multimer up – activates HIV-1 integrase multimerization in LEDGF counter-screen. AID 1053131. activation, % at 7.7 µM. shares compounds with LEDGF integ inh. hit rate 17% among 2,000. TR-FRET HIV-1 integrase multimerization, biochemical; in the data active = activation above about 8.9%
TR-FRET interf – TR-FRET optical interference, LEDGF/p75 integration counter-screen | shares compounds with LEDGF integ inh | TR-FRET optical interference counterscreen, HIV-1 IN multimerization | inhibition, % at 7.7 µM | 2,000 tested, under 10 active;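 active = inhibition above the mean over all tested compounds plus 3 SD, which no compound reached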;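 also: 0% = integrase with antibodies and DMSO and 100% = antibodies without integrase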
IN-LEDGF confirm – LEDGF/p75-dependent HIV-1 integration inhibition, confirmation. hit rate 36% among 2,000. shares compounds with LEDGF integ inh. inhibition, % at 3.7 µM. TR-FRET LEDGF/p75-dependent HIV-1 integration, biochemical; in the data active = inhibition above about 14%
Starred values were filed as active, the others as inactive; · = not tested or not shown.

SMILES	MBD2 DNA inh	UHRF1 MBD2 ctr	LEDGF integ inh	DDE Tn7 FP inh	DDE Tn6 FP inh	TDP2 absorb	IN multimer up	TR-FRET interf	IN-LEDGF confirm
O=C(CCN1C(=O)/C(=C/c2ccco2)SC1=S)Nc1ccc(C(=O)O)c(O)c1	21*	62*	54*	1	-1	21	12*	-59	40*
C=CCn1c(SCc2cc(=O)n3ccsc3n2)nnc1C1CCCCC1	4	10	15*	1	-1	-4	6	-29	2
COCCN1Cc2cc(C(=O)OC)c3c(c2C1=O)c1cc(OC)ccc1n3S(=O)(=O)c1ccc(C)cc1	3	0	-1	-8	-3	4	·	·	·
COC(=O)c1ccc(N2NC(=O)/C(=C/c3cc(OC)c(OC)c(OC)c3)C2=O)cc1	-2	1	14*	-1	3	-5	3	-12	-2
O=C(NCc1ccccc1)N1CCC(c2nc3ccc(Cl)cc3[nH]2)CC1	-1	0	-1	2	-2	3	·	·	·
CCN(CC)CCCNC(=O)c1cc2c(-c3cccc(OC)c3)nn(C)c2s1	-1	9	-1	-11	2	-6	·	·	·
O=c1c(C=NCCCO)c(-c2ccccc2)[nH]n1-c1nc2ccccc2s1	-4	-2	21*	-4	3	23	-1	6	-2
O=C(Nc1ccc(C(=O)O)cc1)/C(=C\c1ccco1)NC(=O)c1ccc(Br)cc1	5	10	14*	5	-6	16	0	2	2
Cc1ccc(S(=O)(=O)N2C[C@]3(O)C[C@@H]4C(=O)N(c5ccccc5)C(=O)[C@@H]4C[C@]3(OC(=O)NCc3ccco3)C2)cc1	1	-1	-1	0	4	-9	·	·	·
N#CC1=C(N)n2c(s/c(=C\c3ccco3)c2=O)=C(C#N)C1c1ccco1 (centres undefined)	12	41*	38*	5	3	-4	18*	-91	66*
Cc1[nH]c2ccccc2c1CC(=O)Nc1ccc(Nc2cccnc2)c(Br)c1	-4	-4	-1	-3	-3	2	·	·	·
C=CCN1C(=O)[C@@H](CC(=O)N2CCSCC2)[C@]2(C(=O)OCC)CCCCC/C=C/12	-2	0	4	-5	9	-10	·	·	·
COC(=O)C1=C(C)N(Cc2ccc(C(F)(F)F)cc2)C(=NCC2CC2)NC1c1cccc(Cl)c1 (centres undefined)	3	0	3	-1	-6	-4	·	·	·
COc1ccc(/C=C2/C(=O)N(c3ccccc3)N=C2C)cc1OC	9	14	27*	6	1	77*	2	-8	-6
Cc1ccccc1-n1c(=O)cc(N2CCN(Cc3ccccc3)CC2)[nH]c1=O	-9	-1	18*	2	-2	13	0	0	1
CCOC(=O)c1cnc2c(ccc3ccccc32)c1N	-2	0	60*	-4	-9	2	8	-40	-1
CNc1ccc(Br)cc(C(=O)/C=C/c2ccc(OC)cc2)c1=O	8	12	30*	4	-10	-7	3	-16	27*
COC(=O)c1cc(-c2ccccc2)c(=O)n2c1CCC2	2	1	-1	1	3	8	·	·	·
COc1ccc(Cc2c(-c3ccc(C#N)cc3)nc3c(Cl)cc(C(F)(F)F)cn23)c(C)c1	1	18	2	-3	-1	-9	·	·	·
O=C1c2ccccc2C(=O)N1/N=C/c1ccc(O)c(O)c1	-1	1	30*	1	-2	10	23*	-81	59*
Cc1ccccc1OCCCN1CCOCC1	6	5	29*	2	-10	0	1	-4	-10
Cn1c(=O)c2ccccc2n(Cc2cccc(F)c2)c1=O	0	4	21*	8	-3	-4	1	-3	-1
COc1ccccc1NC(=O)Cn1c(=O)n2nc(C)nc2c2ccccc21	-1	-2	-5	0	-4	-1	·	·	·
COc1ccc(Cl)cc1C(=O)OCC(=O)N(CC(C)C)c1c(N)n(Cc2ccccc2)c(=O)[nH]c1=O	2	-2	-2	11	3	5	·	·	·
O=C(CNS(=O)(=O)c1cccs1)N1CCN(c2ncccn2)CC1	0	3	-1	-7	-1	5	·	·	·
SMILES	MBD2 DNA inh	UHRF1 MBD2 ctr	LEDGF integ inh	DDE Tn7 FP inh	DDE Tn6 FP inh	TDP2 absorb	IN multimer up	TR-FRET interf	IN-LEDGF confirm
CN(C(=O)COC(=O)c1cc([N+](=O)[O-])ccc1N1CCOCC1)C1CCCCC1	-8	-2	0	5	-4	4	·	·	·
CN1CCN(S(=O)(=O)c2cccc(C(=O)N3CCN(c4ccccc4F)CC3)c2)CC1	-8	-2	26*	7	1	-3	-3	9	-1
CC(C(=O)Nc1cccc([N+](=O)[O-])c1)n1nnc2ccccc21 (centres undefined)	1	-4	82*	4	-1	2	-2	6	-12
CC(=O)Nc1nc2cc(N)ccc2s1	-2	-3	1	-7	3	1	·	·	·
COc1cc(OC)c2ccc(=O)oc2c1C(CCN1CCCC1)c1ccc2c(c1)OCO2 (centres undefined)	-3	0	1	-1	9	4	·	·	·
COc1ccc(C2CC(=O)C(c3ccc([N+](=O)[O-])cc3)=CN2Cc2ccccc2)cc1 (centres undefined)	3	2	-2	-3	-7	2	·	·	·
OCC1(Cc2cccc(C(F)(F)F)c2)CCN(Cc2cc(F)cc(F)c2)CC1	-1	0	4	-1	1	-17	·	·	·
COc1ccc(-n2c(Cn3c(=O)sc4ccccc43)nnc2SCC(=O)N2CCCC2)cc1	2	-3	32*	2	-2	-3	0	2	-1
O=c1c2c(n3nnnc3n1Cc1ccc(Cl)cc1)-c1ccccc1CC21CCCC1	0	-2	-1	10	3	-5	·	·	·
Cc1ccccc1CNC(=O)C1CCC(CNS(=O)(=O)c2cccc3cccnc23)CC1 (centres undefined)	-3	-1	1	-13	-1	9	·	·	·
CCN(CC)C(=O)CC[C@@H]1CC[C@]2(CCCN(C(=O)c3ccccc3)C2)O1	1	1	-4	2	3	2	·	·	·
